Screens from PubChem.
CHOP UPR activ: apoptotic UPR (CHOP) activation; CHO-CHOP luciferase reporter, luminescence; percent of tunicamycin response over DMSO baseline; activation, % at 10 µM; 330,000 compounds, 0.34% hits; AID 449763;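 active means at 10 µM dose, activation of 40% or more, normalized to positive control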;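 further: 100% = tunicamycin at 10 µg/mL and 0% = DMSO alone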
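measured by = luciferase luminescence | assay system = CHO-CHOP cells, stable luciferase reporter of PERK-eIF2a-CHOP signalling | amount = 500 reporter cells seeded per well | timing = 6 h compound exposure at 37 °C after overnight seeding | controls = positive tunicamycin 10 µg/mL, negative DMSO alone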
Lipid droplet: hepatic lipid droplet formation modulation | inhibition, % at 6.5 µM | AML12 mouse hepatocytes, oleate lipid droplets, BODIPY imaging | 240,000 compounds, 0.4% hits;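 active means lipid droplet intensity inhibited by at least 50%, with more than 500 cells counted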
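Assay system: AML12 mouse liver cells | Compound: 6.5 µM single-point dosing | Schedule: Overnight exposure | Technique: Fluorescence imaging, 20x objective, two fields per well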
TMEM16A inh: inhibitors of mouse TMEM16A calcium-activated chloride channel. 310,000 compounds, 1.2% hits. HEK293 TMEM16A/YFP iodide influx fluorescence, ionomycin. Q8BHY3. AID 588511. normalized B-score (activity score, 25-100; higher = stronger inhibition) at 10 µM;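 active means ratio plate-corrected score three or more library SD toward inhibition, starting fluorescence score within five deviations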;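 further: score derived from kinetic fluorescence span divided by baseline fluorescence per well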
TMEM16A act: activates or potentiates the mouse TMEM16A chloride channel | 340,000 compounds, 0.3% hits | AID 623877 | HEK293 TMEM16A/YFP-H148Q/I152L, iodide quench fluorescence; stronger effect = lower value | B-score at 10 µM;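 active means fluorescence-ratio B-score plate-corrected deviation score at least 3 library SD below zero, with starting fluorescence score within 5 deviations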;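 further: channel opened by trigger with iodide after compound preincubation; score built on the fluorescence ratio of max minus min over baseline; more negative score means more quench and so TMEM16A activation or potentiation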
UPR XBP1 act: activators of adaptive arm of unfolded protein response (XBP1). CHO-XBP1 luciferase reporter, IRE1-XBP1 UPR activation, luminescence; percent of tunicamycin response, DMSO as zero. activation, % at 20 µM. 330,000 compounds, 0.33% hits;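 active means versus positive control, 20 µM dose yields 30% or more activation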;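 further: 100% = tunicamycin at 10 µg/mL and 0% = DMSO only wells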
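Material – CHO cell line with stable XBP1 luciferase reporter · Buffer or medium – F12 plus 10% FBS · Compound – single point, 20 µM final compound, 1% DMSO · Schedule – 16-18 h cell attachment at 37 °C, then 6 h compound exposure · Signal – Steady-Glo luminescence read · Benchmarks – high control tunicamycin 10 µg/mL final, low control DMSO vehicle only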
CHOP inh: inhibitors of CHOP induction in ER stress response; CHO-K1 CHOP-promoter luciferase, tunicamycin-induced, 15-18 h; inhibition, % at 10 µM; 220,000 compounds, 3.8% hits; AID 2732;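 active means compounds that reduced the stress-induced luciferase reporter signal by more than about 70% of percent inhibition, limit read from the data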;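 further: 0% = tunicamycin plus vehicle and 100% = wells without tunicamycin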
The depositor's hits bear a star; i = inactive; . = not tested or not shown. An excerpt weighted towards active compounds, which were near 4.2% of everything screened.

SMILES	CHOP UPR activ	Lipid droplet	TMEM16A inh	TMEM16A act	UPR XBP1 act	CHOP inh
Cc1ccc(N=CC2=C(O)CC(c3cccc(Cl)c3)CC2=O)cc1 (stereo not given)	2	-2	i	i	-1	29
CCCCC(=O)OCC(=O)N1N=C(c2c[nH]c3ccccc23)C(O)C1c1ccc(OC)cc1 (stereo not given)	2	.	25*	i	7	.
CCc1nnc(NC(=O)CSc2nc(-c3ccccc3)nc3ccccc23)s1	1	-28	i	i	9	90*
COc1ccc(NC(=O)c2cc3c(=O)n4ccccc4nc3n2C)cc1OC	2	1	i	i	3	78*
COc1ccccc1N1CCN(C(=O)CCc2nnc3ccc(N4CCCC4)nn23)CC1	-2	-4	i	i	-2	.
CCN(CC)CCNC(=O)Cn1nc(-c2ccc(C)cc2)ccc1=O	-2	.	i	i	2	86*
FC(F)(F)c1ccc(NC(=S)NCc2ccccc2)cc1	1	-19	i	i	1	64
COc1ccccc1C(=O)N/C(=C\c1cn(S(=O)(=O)N(C)C)c2ccccc12)C(=O)N1CCCCC1	2	-3	i	i	-3	.
O=C(N/N=C/c1cn(Cc2ccccc2)c2ccccc12)c1ccncc1	1	-15	100*	i	-4	31
O=C(CSc1nnc(-c2ccc(F)cc2)o1)Nc1ccc(S(=O)(=O)N2CCCCCC2)cc1	-2	.	i	i	-1	84*
O=C(Nc1ccc2c(c1)CCC2)c1cc2ccccc2o1	4	-3	i	-5.7*	1	29
CCOc1ccc(-c2nnc(NC(=O)c3ccc(OCC(C)C)c(OC)c3)o2)cc1	4	.	i	i	5	91*
CCC(=O)Nc1nnc(SCC(=O)Nc2cccc(Cl)c2)s1	-1	-6	i	i	-4	.
CC1CN(C(=O)COc2ccc3c(-c4ccccc4)cc(=O)oc3c2)CC(C)O1 (stereo not given)	0	.	.	i	0	.
CCOC(=O)c1ccc(N2C(=O)c3n[nH]c(C)c3C2c2ccco2)cc1 (stereo not given)	0	.	i	i	-1	22
O=C(CCSc1ccccc1)Nc1ccc(OCc2ccccc2)cc1	0	.	i	i	4	75*
CS(=O)(=O)c1ccc(Sc2nc3ccccc3s2)c([N+](=O)[O-])c1	2	8	i	i	-2	6
Cc1cc(OC(=O)c2cccs2)ccc1C(C)C	4	4	i	i	2	87*
CCOc1ccccc1N1CCN(CC(O)COC2CCCc3ccccc32)CC1 (stereo not given)	0	13	i	i	-2	.
COc1ccccc1OC(=O)c1cc2ccccc2oc1=O	2	-2	i	i	-1	.
CN(CC(=O)Nc1ccc(F)cc1)C(=O)CN1C(=O)c2ccccc2C1=O	0	.	.	i	-1	.
COc1ccc(C(CNC(=O)c2oc3cc(Br)ccc3c2C)N2CCCCC2)cc1 (stereo not given)	5	-2	i	i	-5	.
CC(C)(C)OC(=O)N[C@H](C(=O)OC(C)(C)C)c1ccc2ccccc2c1	3	.	.	i	-2	.
O=C(Nc1ccc(S(=O)(=O)N2CCCCC2)cc1)c1ccc(CN2CCOCC2)cc1	2	-1	100*	i	-3	40
O=C(O)c1cc2c(ccc3ccccc32)oc1=O	-2	12	i	i	1	-14
SMILES	CHOP UPR activ	Lipid droplet	TMEM16A inh	TMEM16A act	UPR XBP1 act	CHOP inh
O=S(=O)(Nc1cccc(CCc2ccccn2)c1)c1ccc2ccccc2c1	.	.	.	i	.	84*
CN=C1c2cc3cc(OC)ccc3n2CCN1Cc1ccccc1	.	7	.	i	.	24
NC(=O)c1c(NC(=O)C2COc3ccccc3O2)sc2c1CCN(Cc1ccccc1)C2 (stereo not given)	7	1	i	i	2	79*
CC(C)c1ccc(C(O)P(=O)(OC2CCCCC2)OC2CCCCC2)cc1 (stereo not given)	-1	8	i	i	-1	68
O=Nc1c(O)n(Cc2c(Cl)cccc2Cl)c2ccccc12	0	-6	i	i	0	91*
O=C(O)c1cccc(Cn2c(Cl)c(/C=N/Nc3ccccc3)sc2=O)c1	1	0	i	-35*	2	5
CC(C)(C)c1ccc(-c2cc(C(=O)NNC(=O)Nc3ccccc3)c3ccccc3n2)cc1	4	9	i	i	1	94*
COc1ccccc1N=Nc1nc(-c2ccccc2)c(-c2ccccc2)[nH]1	.	-2	i	i	.	-10
Cc1ccc(C2(C)NC(=O)N(CC(=O)Nc3ccc(-c4nc5ccc(C)cc5s4)cc3)C2=O)cc1 (stereo not given)	2	-3	i	i	-1	73*
O=S(=O)(NCC1CCN(Cc2ccccc2)CC1)c1ccccc1C(F)(F)F	2	-3	i	i	-2	.
O=C(COC(=O)/C=C/c1cccc(F)c1)Nc1ccc(Cl)cn1	1	9	i	i	1	73*
CCCCN1C(=O)c2ccc(C(=O)Nc3cccc(C)c3C)cc2C1=O	2	0	i	i	1	76*
CN(Cc1nc(-c2ccc(Cl)cc2)no1)C(=O)c1ccc2c(c1)OCO2	-1	.	25*	i	-3	.
COc1cc([N+](=O)[O-])ccc1-c1ccc(/C=C2\C(=O)ON=C2c2ccccc2)o1	.	.	.	-5.7*	.	.
COc1cc(C(=O)NS(=O)(=O)c2ccccc2C)ccc1Cc1cn(C)c2ccc(NC(=O)OC3CCCC3)cc12	-1	8	100*	.	-4	-11
O=C(c1cccc(S(=O)(=O)N2CCOCC2)c1)N1CCCC(C(F)(F)F)C1 (stereo not given)	-1	.	i	i	1	.
CCOC(=O)c1[nH]c(C)c(C(=O)/C=C/c2ccc(C(=O)O)cc2)c1C	1	7	i	i	-1	.
Cc1cccc2sc(N(CCCN(C)C)C(=O)c3nc4ccccc4s3)nc12	3	-44	i	i	1	75*
CCOC(=O)c1cc(CC)sc1NC(=O)Cc1ccccc1	1	-4	i	i	-1	85*
CCOC(=O)N1CCN(C(=O)COc2cc(=O)n(C)c3ccccc23)CC1	0	-2	25*	i	0	14
CC1SC(C)C(=O)N(CC(=O)NC2CCCCC2)C1=O (stereo not given)	.	-18	.	i	.	1
CCS(=O)(=O)c1ccc2oc(Nc3ccc(C(C)(C)C)cc3)nc2c1	1	10	i	i	3	72*
O=C(NC1CC(=O)N(c2ccc3c(c2)OCCO3)C1)N1CCCCC1 (stereo not given)	0	.	i	i	-3	.
CCn1c(SCC(=O)Nc2ccccc2C)nnc1-c1ccccc1O	-3	-2	i	i	-2	20
